# Results reported in PubChem BioAssay.
# Values without a mark were called inactive. Records with an inconclusive call do not appear. Calls of active or inactive are those of the source.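 Rule for the calls, unless noted: active = growth inhibition above 25% in both replicates, a cutoff set 3 SD above the mean; inconclusive = above 25% in only one replicate; inactive = the rest.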
# How the values were obtained:
# [1] = OD615 S. cerevisiae growth inhibition, permissive medium, pilot counter-assay, permissive growth control for S. cerevisiae lifespan shortening project (AID 705); conditions: OD615, 24 h, at 10 µM, stronger effect = higher value
# Summary of the method: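 System: S. cerevisiae with engineered DeaD lifespan system. Medium: SC raffinose/galactose permissive medium. Doses: single compound dose of 10 µM, 0.25% DMSO final. Schedule: 24 h exposure, 30 °C. Measured by: OD615 turbidity read. Read-out: growth inhibition.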
# [2] = Restrictive medium S. cerevisiae growth inhibition, OD615, pilot screen of yeast lifespan reduction project, restrictive growth control (AID 706;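 active = growth inhibition above a set limit, 3 SD over mean compound inhibition, in both replicates, cut at about 43% in these data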;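 note: modified DeaD lifespan yeast strain shifted to restrictive glucose medium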); conditions: OD615, 48 h, at 10 µM, stronger effect = higher value
# Summary of the method: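 Assay system – genetically modified Saccharomyces cerevisiae, DeaD replicative lifespan assay strain · Medium – CSMM-D glucose medium · Doses – 10 µM compound, 0.25% DMSO · Times – 4 h pre-incubation, 48 h exposure at 30 °C · Signal – optical density at 615 nm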
# [3] = viability gain of MRP-1-high H69AR cells under doxorubicin, pilot screen, MRP-1 activator project, CellTiter-Glo, duplicate (AID 807;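 active = viability increase at or above a cutoff of the median across tested compounds plus 3 SD, cut at about 8.5% in these data, passing the limit was not always enough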;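 note: compound pretreatment 18-22 h then 72 h combined with doxorubicin; 0% = doxorubicin alone and 100% = vehicle without doxorubicin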); conditions: H69AR viability with doxorubicin, CellTiter-Glo luminescence; at 10 µM; stronger effect = higher value
# [4] = growth suppression of beta-catenin knockout HCT116, pilot screen, human colon tumor cells (AID 823;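 active = cell viability at or below a set limit in both duplicate runs, the limit being the all-compound median minus 4 SD, cut at about 23% in these data, passing the limit was not always enough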;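 note: 0% = wells killed by 20 µM Hyamine and 100% = untreated DMSO cell wells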); conditions: CellTiter-Glo, 60 h, at 10 µM, stronger effect = lower value
# [5] = growth suppression of PTEN-deleted HCT116, pilot screen, cell-based, HCT116 clonal line, CellTiter-Glo (AID 824;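 active = viability at or below 27.92% in each of two runs, the all-compound median minus 4 SD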;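 note: 0% = 20 µM Hyamine control and 100% = vehicle cell control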); conditions: 60 h, at 10 µM, stronger effect = lower value
# [6] = inhibitors of the yeast RAM network, pilot screen, dse1pr::URA3 reporter, 5-FOA selection (AID 869;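 active = inhibition over a set limit, the all-compound mean plus 3 SD, in both replicate runs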;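 note: 0% = DMSO wells with no growth and 100% = 10 µM 1-NA-PP1 with full growth; RAM network block rescues cells from 5-FOA so hits raise OD615 growth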); conditions: S. cerevisiae dse1pr::URA3 5-FOA growth, OD615, 2 d; at 10 µM; stronger effect = higher value; strain carries analog-sensitive mutant Cbk1 kinase
# [7] = RAM signaling pathway blockade in yeast – S. cerevisiae, Pdr1DBD-CYC8 efflux-inhibited sensitized strain, primary screen (AID 1298;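 active = RAM network inhibition above 8.4% in each of two replicates, 3 SD over the compound average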;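 note: 0% = DMSO untreated cells without growth and 100% = 10 µM 1-NA-PP1 full growth; higher means more yeast growth rescued from 5-FOA killing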); conditions: S. cerevisiae cbk1-as DSE1-URA3 strain, 5-FOA growth OD615, 2 d; at 50 µM; stronger effect = higher value
Structure (SMILES),growth inhibition [1] [%],growth inhibition [2] [%],viability increase [3] [%],viability [4],viability [5],inhibition [6] [%],RAM network inhibition [7] [%]
Cn1nc(-c2ccc(Cl)cc2)c2cc(C(=O)NCCCN3CCCC3)sc21,-5.71,4.49,-8.31,2.27% (active),1.95% (active),1.23,0.73
COc1ccc(Cn2c(=O)[nH]c3cc(C(=O)NCCCN4CCCC4=O)ccc3c2=O)cc1,-17.7,-12.3,0.19,91.6%,90.4%,0.92,1.36
CCOc1ccccc1C1C(C(=O)Nc2ccccc2OC)=C(C)Nc2nc(CCCO)nn21 (configuration not stated),-20.1,-8.73,-3.55,89.5%,88%,1.01,4.4
Cc1ccc(NC(=O)CSc2nnc(-c3ccncc3)n2N)cc1C,-4.62,-3.02,-2.83,97.8%,98.3%,1.71,2.23
COc1ccc(NC(=O)CN(c2cc(C)cc(C)c2)S(=O)(=O)c2c(C)noc2C)cc1,-19.1,-14.2,-2.45,95.2%,101%,0.19,2.39
Cn1c(CSc2nc3ccccc3s2)n[nH]c1=S,-6.41,1.9,-3.16,96.9%,94.6%,0.23,0.95
CCOC(=O)N1CCC(Nc2c(OCC)c(=O)c2=O)CC1,-10.2,10.1,-0.57,102%,96.4%,1.31,5.22
COc1ccc(N2CCN(CCCNS(=O)(=O)c3ccc4c(c3)oc(=O)n4C)CC2)cc1,-8.8,2.4,0.06,94.3%,97.4%,1.25,6.05
CC(C)N1CCc2c(sc(NC(=O)c3ccc(S(=O)(=O)N4CCOCC4)cc3)c2C(N)=O)C1,-2.23,-11.5,-3.25,92.6%,88.7%,2.21,1.28
O=C(CC(=O)N1CCN(c2ccccn2)CC1)Nc1ccc2nc3n(c(=O)c2c1)CCCCC3,-3.13,-3.46,0.08,101%,100%,0.87,2.7
COc1ccc(C(=O)Nc2cc(-c3nn4c(C)nnc4s3)ccc2C)cc1,8.96,33.2,-5.02,98.3%,88.2%,1.27,2.75
COc1ccccc1N1CCN(C(=O)CN(c2ccccc2OC)S(=O)(=O)c2ccccc2)CC1,-0.685,-7.83,-1.57,87.5%,83.9%,0.845,4.88
Cc1ccc(-c2nc(CSCC(=O)N3CCN(c4ccccn4)CC3)c(C)o2)cc1,-5.27,15.5,-2.65,20.3% (active),44.5%,1.56,-0.57
Cn1c(C(=O)N2CCC(C(=O)N3CCOCC3)CC2)cc2sccc21,-9.67,-7.13,1.85,98.7%,98.8%,0.59,0.9
CC(Oc1ccc(Cl)cc1Cl)c1nc(-c2ccccn2)no1 (configuration not stated),-3.06,5.3,1.23,99.1%,87.7%,0.375,2.34
Cc1c(C(=O)NCc2ccccc2)oc2ccc(S(=O)(=O)N3CCCC3)cc12,-11.4,3.53,-2.64,97%,93.1%,1.49,2.93
CCCSCCCNC(=O)Cn1cc2c(n1)CCCCC2,-3.9,5.24,-2.42,94%,93.2%,-0.37,3.05
CC(=O)Cc1nsc(NC(=O)C2Cc3ccccc3C(=O)O2)n1 (configuration not stated),-15.5,-1.69,-1.57,102%,100%,0.45,6.74

Structure (SMILES),growth inhibition [1] [%],growth inhibition [2] [%],viability increase [3] [%],viability [4],viability [5],inhibition [6] [%],RAM network inhibition [7] [%]
COCCN1C=C(C(=O)OC)C(c2ccc3c(c2)OCO3)C(C(=O)OC)=C1,-9.64,1.92,2.8,97.9%,102%,-0.19,3.59
C=CC1C(N2CCOCC2)C(C)(C)S1(=O)=O (configuration not stated),4.78,5.46,-1.46,102%,101%,1.38,-0.28
COc1ccc(OCCC(=O)OCC(=O)NCc2ccco2)cc1,-11,1.25,-1.75,92.2%,92.2%,1.01,4.11
Cn1ccnc1SCC(=O)c1cc2ccccc2o1,-6.64,-0.315,-2.52,95.7%,99.4%,0.57,1.04
COc1cccc(-c2nn(C)c3sc(C(=O)N4CCOCC4)cc23)c1,6.62,9.91,-2.47,97.5%,94.9%,1.45,5.9
CCC(=O)N=c1sc2c(OC)ccc(OC)c2n1C,-7.02,-7.99,-4.85,92.4%,91.2%,1.68,2.04
CCOC(=O)C1=C(C)N(C)C(C)=C(C(=O)OCC)C1c1ccccn1,-13.2,-14.6,-0.35,96.2%,91.6%,1.98,0.62
O=C(Nc1ccccc1Cl)N1CCN(c2ccc3nnc(-c4ccccc4)n3n2)CC1,6.99,29.4,-4.19,79.4%,74.8%,0.435,2.07
CC1CCCCC1NS(=O)(=O)c1ccc(S(=O)(=O)N2CCN(CCC#N)CC2)cc1 (configuration not stated),-0.665,-2.72,-2.84,86.2%,87.8%,0.54,3.44
COc1ccc2cc(S(=O)(=O)N3CCOCC3)ccc2c1,-11.2,-7.81,-1.77,94.4%,99.2%,0.075,1.03
Cc1ccc(NC(=O)CCNS(=O)(=O)c2cccc3nonc23)cc1,-4.17,-8.23,-1.47,105%,95.5%,0.755,4.98
Cc1nc2sc(C(c3cccs3)N3CCN(C(=O)c4ccco4)CC3)c(O)n2n1 (configuration not stated),-1.15,-6.47,-3.62,102%,100%,0.74,-1.05
Cc1c(C(=O)N2CCCc3ccccc32)sc2nc(-c3ccccc3)cn12,-8.77,0.195,-2.82,65.9%,68.4%,2.46,5.58
CC(C)(C)n1nc2c(c1NC(=O)c1ccccc1F)CS(=O)C2 (configuration not stated),1.35,0.655,0.62,101%,101%,1.66,1.67
CCOC(=O)CN1C(=O)C(O)(CC(=O)c2ccccn2)c2ccccc21 (configuration not stated),-10.3,3.35,-4.5,82.8%,92%,1.31,1.78
CN(c1ccc(C(=O)O)cc1)S(=O)(=O)c1ccccc1,0.21,5.12,-1.24,99.5%,92.5%,1.14,1.5
Cn1c(=O)oc2cc(S(=O)(=O)N3CCCC3)ccc21,4.02,-7.37,-2.12,102%,97.2%,0.645,0.66
Cc1nn(C(=O)c2cccs2)c(N)c1-c1ccccc1,2.29,5.9,0.4,84.4%,96%,0.035,2.36
